Hits are enriched below; roughly 3.2% of the tested compounds scored in any of these assays.
JMJD2C inh: blocks human GASC-1 demethylase activity; AID 2099; Q9H3R0; GST-JMJD2C(1-420) H3K9me3 demethylation, DELFIA europium; 0.069% of 330,000 active; inhibition, % at 2.35 µM;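 active = more than half of a compound's replicate wells show inhibition beyond 50%, single wells judged on their own value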;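 also: signal counts dimethyl H3K9 product captured on neutravidin plate; 0% = median of DMSO wells and 100% = 0.3 times that DMSO median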
Target sequence (Q9H3R0 1-420 limits assumed): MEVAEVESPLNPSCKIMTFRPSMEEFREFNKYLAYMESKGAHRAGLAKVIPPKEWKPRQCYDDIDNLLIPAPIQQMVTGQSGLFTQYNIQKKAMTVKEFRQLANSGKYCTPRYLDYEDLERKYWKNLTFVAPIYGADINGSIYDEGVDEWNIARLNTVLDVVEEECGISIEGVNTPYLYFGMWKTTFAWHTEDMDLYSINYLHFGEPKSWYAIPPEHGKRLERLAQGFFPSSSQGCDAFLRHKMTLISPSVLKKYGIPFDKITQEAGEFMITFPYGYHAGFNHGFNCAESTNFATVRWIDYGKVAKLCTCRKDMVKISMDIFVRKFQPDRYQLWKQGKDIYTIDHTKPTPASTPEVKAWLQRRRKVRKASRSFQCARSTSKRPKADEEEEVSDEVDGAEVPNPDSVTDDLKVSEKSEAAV
DAX1 inh-1: blocks DAX1 repression of SF-1 activated StAR promoter; inhibition, % at 6.8 µM; HEK293T StAR-luciferase reporter, SF-1/DAX-1 repression relief; 1.1% of 370,000 active;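 active = inhibition above the mean over all tested compounds plus 3 SD, cut at about 3.6% in these data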;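 also: 0% = DAX-1 cells with DMSO and 100% = cells lacking DAX-1 with DMSO; higher inhibition means more luminescence from relief of DAX-1 repression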
SMARCA2 activ: increases SMARCA2 function in MMTV reporter cells. MG213 cells, MMTV-luciferase reporter, dexamethasone, overnight. activation, % at 9.1 µM. 1% of 370,000 active; in the data active = activation above about 7.8%;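 also: 0% = vehicle wells and 100% = reference activator wells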
NR2E3 ag-1: activates human NR2E3 receptor; Q9Y5X4; CHO-S Gal4-NCOR/VP16-NR2E3 two-hybrid, luciferase; inhibition of corepressor binding, % at 3.98 µM; 0.35% of 360,000 active;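 active = inhibition above the mean of all tested compounds plus 3 SD, cut at about 70% in these data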;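 also: 0% = DMSO with NR2E3 transfected cells and 100% = cells lacking NR2E3 construct; higher means lower luciferase signal from less NR2E3 corepressor binding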
NR2E3 ag-2: agonists of human nuclear receptor NR2E3; Q9Y5X4; GST-NR2E3/biotin-RetCOR TR-FRET, 1536-well; inhibition of corepressor binding, % at 4.78 µM; 0.12% of 320,000 active; AID 2300;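 active = percent inhibition above the cutoff of mean plus 3 SD of all tested compounds, set per screening campaign, cut at about 20% in these data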;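 also: 0% = DMSO wells and 100% = biotin wells as full block of FRET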
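Material: NR2E3–RetCOR corepressor complex | Quantity: 1.35 nM GST-tagged NR2E3 final | Schedule: 5 h at 4 °C | Replication: Singlicate compound wells | Reagent: RetCOR corepressor, biotinylated, 7 nM | Controls: Biotin wells as high control, 0.6% DMSO wells as low control | Signal: TR-FRET, Eu(K)-anti-GST donor, streptavidin-D2 acceptor, ex 340, em 617/671 nm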
DAX1 inh-2: NR0B1 (DAX1) inhibition; inhibition, % at 6.75 µM; P51843; AID 504766; 0.99% of 340,000 active; HEK293 Gal4-DAX1 luciferase reporter, luminescence;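 active = inhibition above the mean over all tested compounds plus 3 SD, cut at about 4.2% in these data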;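 also: 0% = DAX1-transfected cells with DMSO and 100% = empty-vector control cells with DMSO; inhibition shows as a rise in luminescence from relieved DAX1 repression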
Target sequence (P51843 207-470 limits assumed): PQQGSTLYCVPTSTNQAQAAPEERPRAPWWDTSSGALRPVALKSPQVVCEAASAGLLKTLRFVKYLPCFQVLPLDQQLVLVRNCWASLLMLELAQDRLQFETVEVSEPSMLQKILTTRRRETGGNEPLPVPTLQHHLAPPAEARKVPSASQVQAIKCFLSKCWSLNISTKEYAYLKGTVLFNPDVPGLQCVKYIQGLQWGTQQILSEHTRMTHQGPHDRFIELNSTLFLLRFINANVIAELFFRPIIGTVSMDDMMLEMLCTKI
An asterisk follows results filed as active.

Results for COc1ccccc1NC(=O)N(C)C[C@H]1Oc2ncc(Br)cc2C(=O)N([C@H](C)CO)C[C@H]1C ?
DAX1 inh-1: -1; SMARCA2 activ: -2; NR2E3 ag-1: -24; DAX1 inh-2: 4.7*

Results for Cc1ccccc1NC(=O)c1ccccc1NC(=O)Cc1cccc2ccccc12 ?
JMJD2C inh: -7; DAX1 inh-1: 0; SMARCA2 activ: -1; NR2E3 ag-1: -12; NR2E3 ag-2: -1; DAX1 inh-2: 0

Results for COc1ccc2nc(NC(=O)c3cccs3)sc2c1 ?
JMJD2C inh: 16; DAX1 inh-1: 1; SMARCA2 activ: 0; NR2E3 ag-1: -91; NR2E3 ag-2: 0

What do the screens show for `O=C(CSc1nnc(CNC(=O)c2cccs2)o1)c1ccccc1`?
JMJD2C inh: 97*; DAX1 inh-1: -1; SMARCA2 activ: -4; NR2E3 ag-1: -21; NR2E3 ag-2: 1; DAX1 inh-2: 0

What do the screens show for `COc1cccc(-c2nnc3sc(-c4ccc(C)cc4)nn23)c1`?
JMJD2C inh: -8; NR2E3 ag-2: 0

How did Cc1ccc(C(=O)NC2CCCCN(C(C)C)C2=O)cc1 (stereo not drawn) do in these assays?
DAX1 inh-1: -1; SMARCA2 activ: 0

Results for COC(=O)C1CN(CCO)CCS(=O)(=O)N1Cc1cn(Cc2ccccc2Br)nn1 (stereo not drawn) ?
DAX1 inh-1: 0; SMARCA2 activ: -2

Results for O=C1CCN(C(=O)CSc2ccc(Cl)cc2)N1 ?
JMJD2C inh: 16; DAX1 inh-1: 0; SMARCA2 activ: 1; NR2E3 ag-1: -8; NR2E3 ag-2: 5; DAX1 inh-2: 5.8*

How did Nn1c(SCC(=O)Nc2ccc(OCc3ccccc3)cc2)nnc1-c1cc(-c2ccc(Cl)cc2)n[nH]1 do in these assays?
DAX1 inh-1: -2; SMARCA2 activ: -6

What do the screens show for `Cc1nn(CCC(=O)NNC(=O)Nc2ccccc2)c(C)c1[N+](=O)[O-]`?
DAX1 inh-1: -1; SMARCA2 activ: -5

Results for OC(CNCc1ccccc1)c1ccccc1 (stereo not drawn) ?
JMJD2C inh: 1; DAX1 inh-1: 0; SMARCA2 activ: -3; NR2E3 ag-1: -8; NR2E3 ag-2: 0; DAX1 inh-2: 4.5*

How did CC(=O)CC[C@@H]1CC[C@]2(CCCN(C(=O)c3ccccc3)C2)O1 do in these assays?
DAX1 inh-1: 0; SMARCA2 activ: -1

Results for O=C(Nc1ccc2c(c1)OCCO2)c1ccc2nccnc2c1 ?
JMJD2C inh: -9; DAX1 inh-1: 4.3*; SMARCA2 activ: 2; NR2E3 ag-1: -129; NR2E3 ag-2: 4; DAX1 inh-2: -1

How did O=[N+]([O-])c1cc(C=NN2CCN(Cc3ccccc3Cl)CC2)ccc1Cl do in these assays?
DAX1 inh-1: -2; SMARCA2 activ: 4

Results for CCCN(CCC)S(=O)(=O)c1ccc(C(=O)NCc2n[nH]c(=S)n2-c2ccc(Cl)c(Cl)c2)cc1 ?
JMJD2C inh: -12; DAX1 inh-1: 0; SMARCA2 activ: 1; NR2E3 ag-1: 14; NR2E3 ag-2: -2; DAX1 inh-2: 5.2*

Results for Cc1ccc2cc(/C=N/NC(=O)c3ccc(F)cc3)c(Cl)nc2c1 ?
JMJD2C inh: 1; DAX1 inh-1: -1; SMARCA2 activ: -3; NR2E3 ag-1: -9; NR2E3 ag-2: -3; DAX1 inh-2: 1

Results for COc1ccc(C(=O)N/N=C(\C)CC(=O)Nc2ccc(N(C)C)cc2)c(OC)c1 ?
JMJD2C inh: 21; DAX1 inh-1: 0; SMARCA2 activ: 3; NR2E3 ag-1: -20; NR2E3 ag-2: -1; DAX1 inh-2: 4.7*

How did FC(F)(F)c1ccccc1N/N=C/c1cccnc1 do in these assays?
JMJD2C inh: -12; DAX1 inh-1: 1; SMARCA2 activ: -1; NR2E3 ag-1: -5; NR2E3 ag-2: 3; DAX1 inh-2: 0

How did O=S1(=O)c2ccc(Br)cc2OC[C@H](Cc2ccccc2)N1Cc1cn(CCC2OCCCO2)nn1 do in these assays?
DAX1 inh-1: 0; SMARCA2 activ: -4

Results for COCCOC(=O)c1[nH]c2c(c1C)C(=O)C(C(=O)OC)C(C)C2 (stereo not drawn) ?
JMJD2C inh: -6; DAX1 inh-1: 3; SMARCA2 activ: 0; NR2E3 ag-1: -99; NR2E3 ag-2: 2; DAX1 inh-2: 3

What do the screens show for `Clc1ccc(-c2nc3ccccn3c2CN2CCOCC2)cc1`?
JMJD2C inh: 2; DAX1 inh-1: 0; SMARCA2 activ: 5; NR2E3 ag-1: -38; NR2E3 ag-2: -2; DAX1 inh-2: 0

How did Cc1nnc(NC(=O)c2ccc3ccccc3n2)s1 do in these assays?
JMJD2C inh: -5; DAX1 inh-1: 4.3*; SMARCA2 activ: 3; NR2E3 ag-1: -97; NR2E3 ag-2: 0; DAX1 inh-2: 2

What do the screens show for `COc1ccc(-c2cc(-c3nnc(SCC(=O)Nc4ccc(-c5nc6ccc(C)cc6s5)cc4)n3N)[nH]n2)cc1`?
DAX1 inh-1: 1; SMARCA2 activ: 7

Results for Cc1nn(Cc2ccccc2)c(Cl)c1C(=O)NCc1ccc(C)n1C ?
JMJD2C inh: 2; DAX1 inh-1: 0; SMARCA2 activ: 4; NR2E3 ag-1: -2; NR2E3 ag-2: 0; DAX1 inh-2: 3

How did COC1=C[C@H](C(=O)NCc2ccc(Br)cc2)[C@H](C)[C@@H](c2ccccc2)CC1=O do in these assays?
DAX1 inh-1: 0; SMARCA2 activ: -1

What do the screens show for `COC(=O)[C@@]12CCCCC3=C1N(CCC3)C(=O)[C@H]2CC(=O)NCc1ccccc1`?
DAX1 inh-1: -1; SMARCA2 activ: 1

How did CC(C)=CCN1CCN(Cc2cn[nH]c2C2CCCCC2)CC1CCO (stereo not drawn) do in these assays?
JMJD2C inh: 53*; DAX1 inh-1: 0; SMARCA2 activ: 6; NR2E3 ag-2: 3

How did S=C(N/N=C/c1ccccc1Cl)Nc1ccccc1 do in these assays?
JMJD2C inh: -4; DAX1 inh-1: 1; SMARCA2 activ: 3; NR2E3 ag-1: -94; NR2E3 ag-2: 3; DAX1 inh-2: 4.4*

How did CC(=O)c1ccc(NC(=O)c2noc3c2CCCCC3)cc1 do in these assays?
JMJD2C inh: -8; DAX1 inh-1: 3.8*; SMARCA2 activ: 4; NR2E3 ag-1: -134; NR2E3 ag-2: -3; DAX1 inh-2: 2

How did COc1cc2c3c(cccc3c1)C(=O)N(CCN1CCCC1)C2=O do in these assays?
DAX1 inh-1: -2; SMARCA2 activ: 0; NR2E3 ag-1: -125; DAX1 inh-2: 8.7*

How did Cc1ccsc1/C=N/NC(=O)CO do in these assays?
JMJD2C inh: -10; DAX1 inh-1: -1; SMARCA2 activ: 4; NR2E3 ag-1: 4; NR2E3 ag-2: 0; DAX1 inh-2: 2

Results for O=C(O/N=C1/CCCc2occc21)c1ccc(Cl)cc1Cl ?
JMJD2C inh: -2; DAX1 inh-1: 0; SMARCA2 activ: 5; NR2E3 ag-1: -13; NR2E3 ag-2: 1; DAX1 inh-2: 6.8*
